Sampled rows, rich in hits. Any-hit rate of the full collection: about 2.8%.
HEK293 NFkB inh = lowers PMA/ionomycin-induced NF-kB signal in HEK293 cells | HEK-293 NF-kB luciferase reporter, luminescence | inhibition, % at 3 µM | 62,000 compounds, 0.21% hits | AID 465;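 active = inhibition above the mean of all tested compounds plus 3 SD, cut at about 40% in these data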;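 also: 0% = stimulated DMSO wells and 100% = 10 µM reference inhibitor 5653914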
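Reagent: PMA plus ionomycin mix as NF-kB-activating stimulus. Assay system: NF-kB luciferase reporter HEK-293 cells. Technique: luminescence from luciferase substrate reagent. Incubation: 1 h compound pre-incubation, 16 h PMA/ionomycin at 37 °C. Benchmarks: DMSO only as uninhibited control, 10 µM reference inhibitor as full inhibition. Repeats: tested once.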
RORa activator = RORA (human) activation; activation, % at 10 µM; AID 560; P35398; 65,000 compounds, 1.5% hits; CHO-K1 Gal4-RORA LBD luciferase reporter, luminescence; percent increase over mock-subtracted basal signal;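 active = activation above the mean of all tested compounds plus 3 SD, cut at about 49% in these data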;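 also: 0% = DMSO-treated RORA cells and 100% = added signal equal to DMSO minus mock-transfected cells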
Target sequence (P35398 whole entry, looked up, the tested form may be a part): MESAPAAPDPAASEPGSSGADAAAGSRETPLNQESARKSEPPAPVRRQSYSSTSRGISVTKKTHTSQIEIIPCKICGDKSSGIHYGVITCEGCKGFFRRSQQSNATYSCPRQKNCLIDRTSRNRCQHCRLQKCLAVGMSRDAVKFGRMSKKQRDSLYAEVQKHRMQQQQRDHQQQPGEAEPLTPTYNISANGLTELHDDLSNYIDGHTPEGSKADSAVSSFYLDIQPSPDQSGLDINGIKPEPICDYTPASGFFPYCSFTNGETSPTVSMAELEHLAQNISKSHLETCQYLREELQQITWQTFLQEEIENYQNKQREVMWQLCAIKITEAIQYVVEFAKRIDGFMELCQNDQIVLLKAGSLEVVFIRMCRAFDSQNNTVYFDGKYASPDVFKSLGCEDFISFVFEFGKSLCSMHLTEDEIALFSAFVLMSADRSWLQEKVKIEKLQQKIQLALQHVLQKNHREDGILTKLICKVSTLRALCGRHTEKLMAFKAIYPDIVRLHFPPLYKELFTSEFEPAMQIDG
Jurkat viability = cytotoxic compounds reducing Jurkat cell viability; Jurkat E6.1 viability, ATP luminescence, 48 h; inhibition, % at 4 µM; 56,000 compounds, 1.2% hits; AID 463;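 active = inhibition above the mean inhibition of all tested compounds plus 3 SD, cut at about 28% in these data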
SF1 activator = SF-1 (human) activation; CHO-K1 Gal4-SF-1 LBD luciferase reporter; % increase over DMSO SF-1-specific signal; Q13285; 65,000 compounds, 1.9% hits; AID 522; activation, % at 10 µM;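 active = activation above the mean activation of all tested compounds plus 3 SD, cut at about 50% in these data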
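Test system: CHO-K1 cells co-transfected with Gal4 DBD–human SF-1 LBD, 5xGal4 luciferase reporter. Quantity: 4,000 cells per well. Compound: 10 µM only. Incubation: compound added 1 h post-seeding, 20 h exposure at 37 °C, 5% CO2. Detection: SteadyLite luciferase luminescence. Replication: one test per compound.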
MT1-MMP txn act = activates MT1-MMP transcription | 86,000 compounds, 0.16% hits | AID 750 | activation factor at 10 µM | HT1080 MT1-MMP promoter luciferase reporter, luminescence, overnight; hits give high values;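 active = activation factor of at least 2 for MT1-MMP transcription at 10 µM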
Active calls of the source: *; · = no result shown.

SMILES | HEK293 NFkB inh | RORa activator | Jurkat viability | SF1 activator | MT1-MMP txn act
COc1cccc(Cn2c(-c3nonc3N)nc3ccccc32)c1 | 11.7 | 12.6 | 81.2* | 62.3* | 1.1
CCN(CC)S(=O)(=O)c1ccc2nnn(OCC(=O)Nc3cccc(C#N)c3)c2c1 | 13.8 | -0.1 | 6.9 | -1.4 | 1.1
CC(=O)Nc1ccc2nc(-c3ccncc3)[nH]c2c1 | · | · | · | · | 0.9
O=C1CC(c2ccccc2)CN1C(=O)c1ccccc1 (centres undefined) | 0.4 | 3.7 | -3.6 | -6.3 | 1.1
N#Cc1cn(-c2ccccc2)nc1-c1ccc2c(c1)OCCO2 | -43.5 | 61.7* | -4.8 | 55.4* | 1.5
O=C(c1ccc(Cl)cc1)N1CCCCC(Sc2nnc(-c3ccc4c(c3)OCO4)o2)C1=O (centres undefined) | 75.7* | -75.5 | 2.2 | -89.3 | ·
CSc1nncc(-c2ccc(F)c(F)c2)n1 | 24.5 | -13.1 | -1.2 | -3.3 | 1.2
Cn1c(NCc2c[nH]c3ccccc23)nc2ccccc21 | -13.4 | 63.8* | 3.8 | 77.6* | 1.5
Cc1nc2ccc(NC(=O)c3ccc(Cl)s3)cc2s1 | -36.4 | 80.5* | -7.7 | 76.0* | 1.5
O=C(Nc1ccc2oc(-c3ccccc3F)nc2c1)c1ccc2c(c1)OCCO2 | 5.0 | 61.1* | 7.6 | 30.8 | ·
Cc1ccc(S(=O)(=O)NC(=O)Nc2cc(C)ccc2F)cc1 | 10.0 | 6.3 | -4.9 | -3.9 | 1.1
COc1cc(N2CCCC2)c(OC)cc1/C=c1/sc2nc3ccccc3n2c1=O | · | 8.7 | · | 54.4* | 1.5
CCCn1c(CN(C)Cc2ccccc2)nc2c1c(=O)n(C)c(=O)n2C | 21.7 | -27.6 | · | -14.6 | 1.2
CN(C)c1ccc(NC(=O)Nc2cccc(Cl)c2)cc1 | -28.0 | 2.7 | 2.0 | 64.2* | 1.4
O=C(Nc1ccc2c(c1)CCC2)C1COc2ccccc2O1 (centres undefined) | -4.7 | 6.5 | -2.6 | 2.0 | 1.3
CCCCCCOc1ccc(/C(N)=N/O)cc1 | -21.3 | 44.4 | 97.3* | 22.9 | 1.7
CCCCn1c(CN(C)Cc2ccccc2)nc2c1c(=O)n(C)c(=O)n2C | 10.7 | 36.0 | 35.9* | -22.3 | 1
CSCCC(C(=O)O)N1C(=O)c2ccc(C(=O)O)cc2C1=O (centres undefined) | -1.9 | 13.4 | · | 2.2 | 1.3
Cc1cc2nnc(SCC(=O)N3C(C)CCCC3C)n2c(N)n1 (centres undefined) | 0.7 | -10.4 | -10.7 | -5.7 | 1.1
Cc1nn(-c2ccccc2)c(C)c1C(=O)Nc1nnc(-c2ccco2)o1 | 13.1 | 0.9 | 33.2* | 25.3 | 1.2
O=C(Nc1ccon1)c1cc2c(s1)CCCC2 | -41.7 | 42.2 | 6.6 | 37.9 | 0.6
Cc1ccc(Cn2c(-c3nonc3N)nc3ccccc32)cc1 | 14.9 | -16.2 | 5.7 | 6.7 | ·
O=c1cc(-c2ccccc2)[nH]c2ccccc12 | 30.4 | 9.4 | 93.0* | 14.7 | 0.6
NC(=O)c1ccsc1NC(=O)COC(=O)c1ccccc1NCc1ccco1 | 17.5 | 24.3 | -5.5 | 39.9 | 1.3
Cc1cccc(-c2noc(CCCC(=O)Nc3cccnc3)n2)c1 | 16.0 | -11.0 | 5.9 | -39.1 | 0.9
SMILES | HEK293 NFkB inh | RORa activator | Jurkat viability | SF1 activator | MT1-MMP txn act
Cc1nc2ccc(NC(=O)c3ccc(Cl)c(NC(=O)c4cccs4)c3)cc2s1 | · | · | · | · | 1.3
COc1ccc(OCC(O)COc2ccc(C(=O)O)cc2)cc1 (centres undefined) | -3.8 | 16.9 | 3.4 | 11.2 | 1
Cc1ccc(-c2nc3cnccn3c2Nc2ccc3c(c2)OCO3)o1 | 3.9 | 16.9 | 1.7 | 23.4 | ·
N#Cc1c(/N=C/c2ccc(Br)s2)sc2c1CCC2 | · | · | · | · | 2*
Cc1ccccc1-c1noc(-c2ccc(Cl)cc2)n1 | · | · | · | · | 2.1*
COc1ccc(C2C(C(C)=O)=C(Nc3ccccc3)CC(C)(O)C2C(C)=O)cc1OC (centres undefined) | · | · | · | · | 1
CN(C)c1ccc(C(=O)c2ccc(N(C)C)c(N)c2)cc1N | 11.2 | 29.3 | 59.7* | 44.5 | 1.4
Cc1cccc(-n2ncc3c(N(C)Cc4ccccc4)ncnc32)c1 | -24.6 | 55.5* | 5.7 | 64.4* | 1.3
Cc1cc(Cl)ccc1OC(C)c1nnc(N)s1 (centres undefined) | · | · | · | · | 1.2
CCOC(=O)C1CCCN(c2ncnc3c2cnn3-c2cccc(C)c2)C1 (centres undefined) | 20.6 | 23.2 | · | 19.8 | 0.9
COc1cc(OC)c(NC(=O)c2ccco2)cc1Cl | 8.2 | -6.2 | 0.0 | -17.7 | 1.1
CCCCN1Cc2cc(C(=O)c3cc(OC)ccc3O)cnc2NC1=O | · | · | · | · | 1.1

Screens deposited in PubChem by several laboratories.
